{"source": "PubChem BioAssay AID2152", "about": "(The Scripps Research Institute Molecular Screening Center, 2009)", "note": "Hit rate of the full screen: of about 2,300 compounds, about 25 (1%) were called active. Many of the other results were omitted from the sample, so actives are more common in it than they were. Values without a mark were called inactive.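 Rule for the calls: active = mean inhibition over three replicate wells above the hit threshold derived in the earlier primary screen (cut at about 45% in these data); inactive = the rest.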", "data": [{"system": "Hepatitis C virus core protein (core106 dimerization)", "assay": "inhibitors of HCV core protein dimerization, confirmation, biochemical, TR-FRET, triplicate (AID 2152);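 note: 0% = DMSO wells and 100% = unlabelled core106 competitor control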", "details": "TR-FRET GST-/Flag-core106 dimerization, HTRF; at 5 µM; hits give high values", "method_in_brief": "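Test system: GST- and Flag-tagged HCV core106 peptides, dimerization via antibody TR-FRET | Medium: HEPES/KF buffer, pH 7.45 | Also added: Eu(K)-anti-GST plus XL665-anti-FLAG antibodies | Times: 4 h incubation, 22.5 °C | Signal: TR-FRET, excitation 340 nm, emission 671 and 617 nm | Evaluation: Percent inhibition from emission ratio | Replication: Triplicate wells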", "values": [{"smiles": "O=C(CN(c1ccc(Cl)c(C(F)(F)F)c1)S(=O)(=O)c1ccccc1)N/N=C/c1cccc2c1OCCO2", "inhibition": "-4.47%"}, {"smiles": "O=C1COc2ccc(C(=O)COC(=O)/C=C/c3ccc(Br)o3)cc2N1", "inhibition": "35.5%"}, {"smiles": "CCN1C=C(Cc2cccs2)C2=C(C1)C(c1cccs1)C(C#N)=C(N)O2", "note": "(centres undefined)", "inhibition": "-3.27%"}, {"smiles": "O=c1c2ccccc2nc2sc3ccccc3n12", "inhibition": "-1%"}, {"smiles": "N#CC1=C(N)SC(N)=C(C#N)C1c1ccnc2ccccc12", "inhibition": "46.8% (active)"}, {"smiles": "COc1ccc(CC(=O)Nc2ccc(-c3nnc(-c4ccccc4)o3)cc2)cc1", "inhibition": "11.4%"}, {"smiles": "CCOc1ccc(C2C(C#N)=C(N)SC(N)=C2C#N)cc1OCC", "inhibition": "31.4%"}, {"smiles": "COc1cccc2cc(/C(C)=N/Nc3nc(-c4cc(C)ccc4C)cs3)c(=O)oc12", "inhibition": "16.7%"}, {"smiles": "CCCCc1nc2sc3c(SCC(=O)NCc4ccco4)ncnc3c2c2c1CCC2", "inhibition": "52.8% (active)"}, {"smiles": "Cc1ccc2[nH]c(=O)c(CN(Cc3ccc4c(c3)OCO4)Cc3nnnn3Cc3ccco3)cc2c1", "inhibition": "-2.73%"}, {"smiles": "CC1=CC(=O)c2c(O)ccc(O)c2C1=O", "inhibition": "35%"}, {"smiles": "CCN(CC)c1cc2nc(C)n(Cc3ccccc3)c(=O)c2cc1NC(=O)C1CC1", "inhibition": "3.07%"}, {"smiles": "O=C1c2ccccc2C(Nc2ccc3c(c2)OCO3)N1Cc1ccc2c(c1)OCO2", "note": "(centres undefined)", "inhibition": "-1.13%"}, {"smiles": "N#CC1=C(N)SC(N)=C(C#N)C1CCc1ccccc1", "inhibition": "-1.8%"}, {"smiles": "Cc1ccc(Cn2c(SCC(=O)Nc3cc(C)on3)nc3ccccc3c2=O)cc1", "inhibition": "9.61%"}, {"smiles": "COc1ccc(-n2nc3cc(C)c(NC(=S)NC(=O)c4ccccc4C)cc3n2)cc1", "inhibition": "14.3%"}, {"smiles": "Cc1ccc(-c2cc(C(F)F)n3ncc(C(=O)Nc4c(C)nn(Cc5ccccc5Cl)c4C)c3n2)cc1", "inhibition": "0.26%"}, {"smiles": "Cn1c(SCC(=O)Nc2sccc2C#N)nnc1-c1ccccc1", "inhibition": "-0.16%"}, {"smiles": "CCOC(=O)c1nn(-c2ccccc2C)c2nc(-c3ccc(Cl)cc3)c(C#N)c(=O)n12", "inhibition": "3.54%"}, {"smiles": "CC1(OC(=O)CCc2ccccc2)C(=O)C=C2C=C(c3ccc(C#N)cc3)N(c3ccccc3)C=C2C1=O", "note": "(centres undefined)", "inhibition": "1.14%"}, {"smiles": "O=C(Nc1nnc(-c2ccccc2Cl)o1)c1nc2ccccc2s1", "inhibition": "-8.09%"}, {"smiles": "O=C(NCc1cccnc1)c1ccc(COc2cccc3ccccc23)o1", "inhibition": "4.61%"}, {"smiles": "O=C(CN1CCN(c2ccc(F)cc2)CC1)NC(=O)NCc1ccco1", "inhibition": "-6.85%"}, {"smiles": "O=C(Nc1ccc(NC(=S)NC(=O)C(c2ccccc2)c2ccccc2)cc1)c1ccccc1", "inhibition": "5.69%"}, {"smiles": "CN(Cc1ccccc1)C(=O)C1CCN(S(=O)(=O)c2ccc3nc4c(c(C(=O)O)c3c2)CCCC4)CC1", "inhibition": "3.04%"}, {"smiles": "C=CCn1c(C)cc(C2=NNC(=Nc3ccc(C)cc3)SC2)c1C", "inhibition": "-4.54%"}, {"smiles": "O=c1[nH]c(C(Cl)Cl)nc2sc3c(c12)CCN(Cc1ccccc1)C3", "inhibition": "14.3%"}, {"smiles": "Cc1cc(C(=O)OCC(=O)c2cccc([N+](=O)[O-])c2)c2cccc(C)c2n1", "inhibition": "13.6%"}, {"smiles": "CCN(CC(=O)Nc1c(F)cccc1F)C(=O)c1cccc(-n2cccc2)c1", "inhibition": "3.91%"}, {"smiles": "Cc1cc(-c2csc(NC(=O)c3cc4ccccc4o3)n2)c(C)n1C", "inhibition": "22.5%"}, {"smiles": "Cc1c(C(=O)Nc2ccc(Cl)cc2)c2ccccn2c1C(=O)c1ccc([N+](=O)[O-])cc1", "inhibition": "-5.31%"}, {"smiles": "CSc1nc(N(C)CCO)c2sc3nc(-c4ccco4)c4c(c3c2n1)CCC4", "inhibition": "-23.5%"}, {"smiles": "O=C(Nc1ccc2c(c1)OCO2)c1cc(-c2cccnc2)nc2ccccc12", "inhibition": "-0.48%"}, {"smiles": "COc1ccc(C(=O)N/C(=C/c2cccc3ccccc23)C(=O)NCCc2c[nH]c3ccccc23)cc1OC", "inhibition": "-0.16%"}, {"smiles": "O=C(Nc1ccc(N2CCCC2)c(Cl)c1)c1cccc(-c2cc3ccccc3oc2=O)c1", "inhibition": "-5.08%"}, {"smiles": "N=c1c(C(=O)NCc2ccco2)cc2c(=O)n3ccccc3nc2n1Cc1ccc(Cl)cc1", "inhibition": "9.28%"}, {"smiles": "CC(C)[C@H](NS(=O)(=O)c1ccccc1)C(=O)OCC(=O)N1N=C(c2ccc(Cl)cc2)CC1c1ccco1", "note": "(some centres undefined)", "inhibition": "-2.37%"}, {"smiles": "COc1ccc(N2CCN(C(=O)c3ccc4c(c3)NC(=O)C(CSCc3ccc(C)cc3)N4)CC2)cc1", "note": "(centres undefined)", "inhibition": "27%"}, {"smiles": "O=C(N/N=C/c1ccc(N2CCCCC2)o1)C(O)(c1ccccc1)c1ccccc1", "inhibition": "-3.6%"}, {"smiles": "Cc1ccc(C2CC(=O)N3CN(c4ccc(Br)cc4)CSC3=C2C#N)o1", "note": "(centres undefined)", "inhibition": "-1.74%"}, {"smiles": "O=c1ccc2c(-c3ccccc3)c3ccc(O)cc3oc-2c1", "inhibition": "-13.9%"}, {"smiles": "N#Cc1ccsc1NC(=O)COc1ccc(-c2nnco2)cc1", "inhibition": "3.2%"}, {"smiles": "O=C1C2C3C=CC(C4CC34)C2C(=O)N1/N=C/c1ccc(-c2ccc(Cl)cc2[N+](=O)[O-])o1", "note": "(centres undefined)", "inhibition": "-5.46%"}, {"smiles": "CCCCn1c(SCC(=O)Nc2cc(C)on2)nc2ccccc2c1=O", "inhibition": "54.9% (active)"}, {"smiles": "COc1cccc(NC(=S)Nc2cc(C)cc(C)n2)c1", "inhibition": "72.9% (active)"}, {"smiles": "O=C(OCC(=O)c1ccc(Cl)s1)c1cnccn1", "inhibition": "1.14%"}, {"smiles": "O=C(COC(=O)C1c2ccccc2Oc2ccccc21)Nc1ccc2c(c1)OCO2", "inhibition": "-1.06%"}, {"smiles": "CCCc1nc2sc3c(SCC(=O)NCc4ccco4)ncnc3c2c2c1CCC2", "inhibition": "15.9%"}, {"smiles": "Cc1ccc(-c2csc(C3=C(O)CN(NC(=O)c4ccc([N+](=O)[O-])cc4)C3=N)n2)cc1", "inhibition": "6.2%"}, {"smiles": "O=C(NC(=S)Nc1ccc(-c2ccc(CO)o2)cc1)c1cccs1", "inhibition": "-8.29%"}, {"smiles": "COc1ccccc1N1CCN(C(=O)c2ccc3c(c2)NC(=O)C(CSCc2ccccc2C)N3)CC1", "note": "(centres undefined)", "inhibition": "25.3%"}, {"smiles": "CC[C@@H](C)CN1C(=O)N[C@@H](c2ccccc2)C(C(C)=O)=C1C", "inhibition": "5.08%"}, {"smiles": "Cc1ccccc1N1C(S)=C(C#N)C(=O)NC1c1ccco1", "note": "(centres undefined)", "inhibition": "9.88%"}, {"smiles": "Cc1cc(C)c2nc(-c3ccccn3)cc(C(=O)Nc3ccc(S(=O)(=O)Nc4cc(C)on4)cc3)c2c1", "inhibition": "14.4%"}, {"smiles": "O=C(OCC(=O)N1CCN(C(=O)c2ccco2)CC1)c1cc(-c2ccco2)nc2ccccc12", "inhibition": "30.6%"}, {"smiles": "CCCN(CCC)C(=O)c1cc(-c2ccc3c(c2)OCO3)nc2ccccc12", "inhibition": "-2.46%"}, {"smiles": "O=C(Cn1c(=O)c2c(ncn2C2CCCC2)n(Cc2ccccc2)c1=O)N1CCc2ccccc21", "inhibition": "5.72%"}, {"smiles": "O=C(Nc1ccc(Cl)c(Cl)c1)Nc1nnc(-c2ccncc2)s1", "inhibition": "38.8%"}, {"smiles": "COc1ccc(C2=NN(c3nc(-c4ccccc4)c(CC(=O)O)s3)C(c3ccco3)C2)cc1", "note": "(centres undefined)", "inhibition": "51.3% (active)"}, {"smiles": "CCOc1cc(/C=N\\NC(=O)c2ccc(NC(=O)C(C)(C)C)cc2)ccc1OC(=O)c1cccc(C)c1", "inhibition": "-6.21%"}, {"smiles": "CN(C(=O)COC(=O)c1cc(-c2ccco2)nc2ccccc12)C1CCS(=O)(=O)C1", "note": "(centres undefined)", "inhibition": "49.6% (active)"}, {"smiles": "COC(=O)c1ccc(Nc2cc(C)nc(-c3ccccc3O)n2)cc1", "inhibition": "6.69%"}, {"smiles": "Cc1sccc1C1C(C#N)=C(N)SC(N)=C1C#N", "inhibition": "32.6%"}, {"smiles": "Cc1cccc(N2CSC3=C(C#N)C(c4ccc(C)o4)CC(=O)N3C2)c1", "note": "(centres undefined)", "inhibition": "50.5% (active)"}, {"smiles": "COc1cc(OC)c(NC(=O)CN(C)S(=O)(=O)c2ccc(-c3ccc(=O)[nH]n3)s2)cc1Cl", "inhibition": "-0.24%"}, {"smiles": "Cc1ccc2nc(/C(C#N)=C\\c3ccc(Oc4ccc(C(F)(F)F)cc4[N+](=O)[O-])cc3)[nH]c2c1", "inhibition": "-6.22%"}, {"smiles": "Cc1ccc2nc(N3CCN(S(=O)(=O)c4ccc5c(c4)OCCO5)CC3)c(C#N)cc2c1", "inhibition": "14.6%"}, {"smiles": "COc1cccc(-n2c(SCC(=O)Nc3cc(C)on3)nc3c([nH]c4ccccc43)c2=O)c1", "inhibition": "-2.22%"}, {"smiles": "c1ccc(-c2cc(-c3nn4c(-c5ccco5)nnc4s3)c3ccccc3n2)cc1", "inhibition": "16.7%"}, {"smiles": "COc1ccc(CCNC(=O)c2ccc3c(c2)NC(=O)C(CSCc2cc(C)ccc2C)N3)cc1OC", "note": "(centres undefined)", "inhibition": "2.87%"}, {"smiles": "O=C(COc1ccc([N+](=O)[O-])cc1)Nc1nnc(-c2cccnc2)s1", "inhibition": "16.4%"}, {"smiles": "COc1ccc(C(=O)N/N=C(\\C)c2ccc3c(c2)C2C=CCC2C(c2ccccc2)N3)cc1", "note": "(centres undefined)", "inhibition": "1.09%"}, {"smiles": "O=C(/C=C/c1ccc(Br)o1)OCc1nc2ccsc2c(=O)[nH]1", "inhibition": "46% (active)"}, {"smiles": "Cc1cccc(N(C)S(=O)(=O)c2ccc3c(c2)C(C)(C)C(=O)N3C)c1", "inhibition": "4.84%"}, {"smiles": "C=CCN1C=C2C(=O)C(C)(OC(=O)CCc3ccccc3)C(=O)C=C2C=C1c1ccc(C#N)cc1", "note": "(centres undefined)", "inhibition": "0.52%"}, {"smiles": "Cc1oc(-c2ccc(Cl)cc2)cc1-c1nn2c(-c3ccoc3C)nnc2s1", "inhibition": "52.5% (active)"}, {"smiles": "COc1ccc(C2CC(c3ccccc3)=NN2c2ccc(/C=N/NC(=O)c3ccncc3)cc2)cc1", "note": "(centres undefined)", "inhibition": "-1.14%"}, {"smiles": "Cc1nc2nc(SCC(=O)NCCCN3CCCCCC3)nn2c(C)c1Cc1ccccc1", "inhibition": "13.3%"}, {"smiles": "Cc1cc(Cl)ccc1OC(C)C(=O)Nc1ccc(S(=O)(=O)Nc2cnc3ccccc3n2)cc1", "note": "(centres undefined)", "inhibition": "-3.49%"}, {"smiles": "COc1ccc(NS(=O)(=O)c2ccc(O)c(NC(=O)c3cc4c(C)nn(-c5ccc(F)cc5)c4s3)c2)cc1", "inhibition": "-2.83%"}, {"smiles": "O=C(COc1ccccc1)Nc1ccc(-c2nnc(-c3ccco3)o2)cc1", "inhibition": "21.3%"}, {"smiles": "CC(C)Cn1c(-c2ccccc2)nc(=S)c2c1CCCC2", "inhibition": "2.05%"}, {"smiles": "O=C1CCCC2=C1C(c1cn(-c3ccccc3)nc1-c1cccs1)c1c([nH]c(=O)[nH]c1=O)N2", "note": "(centres undefined)", "inhibition": "0.06%"}, {"smiles": "COc1ccc(NC(=O)NNC(=O)COc2ccc3cc(Br)ccc3c2)c(OC)c1", "inhibition": "0.29%"}, {"smiles": "COc1ccc(C2=NN(C(=O)CSc3nc(=O)n4cccc(C)c4n3)C(c3ccc(C)cc3)C2)cc1", "note": "(centres undefined)", "inhibition": "21.8%"}, {"smiles": "CCCCN(C(=O)c1cc(-c2ccco2)nc2ccccc12)c1c(N)n(CCCC)c(=O)[nH]c1=O", "inhibition": "-1.63%"}, {"smiles": "O=C1c2c(O)cccc2Cc2cccc(O)c21", "inhibition": "53.6% (active)"}, {"smiles": "Cc1ccc(O)c(N=CC2=C(O)c3ccccc3C2=O)c1", "inhibition": "7.52%"}, {"smiles": "COc1ccc(-c2cc(OC(=O)c3ccc(F)cc3)c3c(C)oc(C)c3c(=O)c2)cc1", "inhibition": "0.02%"}]}]}
